Source: ChEMBL document CHEMBL6134793, “Synthesis and structure-activity study of the antimicrobial lipopeptide brevibacillin” (RSC Med Chem, 2024)
Values after ≈ are worked out from the molar mass of the structure shown. Active and inactive are the calls of the source. The rule behind the calls is not given here.

Legend:
[1] = system: Staphylococcus aureus; assay: Antimicrobial activity against Staphylococcus aureus ATCC 6538 assessed as growth inhibition by microdilution assay; format: functional
Summary of the method: (§1)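 Twofold serial microdilution of peptide (stocks 2 mg mL−1, diluted to 512 μg mL−1 in water with 10% DMSO) in strain medium, about 1 × 10^4 cfu per well. Media: TSB 20 h 37 °C (S. aureus, L. monocytogenes, B. subtilis, E. faecalis); LB 20 h 37 °C (P. aeruginosa, S. enterica, E. coli); Brucella 48 h 37 °C (C. coli). A595 read; MIC = lowest concentration with no visible growth; triplicate.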

[2] = Hemolytic activity in human erythrocytes at 128 ug/ml measured after 1 hr by absorbance based assay relative to control; format: toxicity, cell-based, Erythrocyte; details: at 128 µg/mL, read-out: Activity
Summary of the method: (§2)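 Washed human donor erythrocytes at 1% hematocrit in PBS pH 7.4 exposed to twofold peptide dilutions (final 2–256 μg mL−1, up to 1% DMSO) for 1 h at 37 °C. After centrifugation, supernatant A405 read. % hemolysis relative to PBS (0%) and 1% Triton X-100 (100%). Triplicate; mean ± SEM.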

[3] = system: Bacillus subtilis; assay: Antimicrobial activity against Bacillus subtilis ATCC 23957 assessed as growth inhibition by microdilution assay; format: functional; summary of the method: as §1
[4] = Hemolytic activity in human erythrocytes assessed as fold decrease at 256 ug/ml measured after 1 hr by absorbance based assay relative to brevibacillin; format: toxicity, cell-based; details: erythrocyte, dose 256 µg/ml; summary of the method: as §2
[5] = system: Listeria monocytogenes; assay: Antimicrobial activity against Listeria monocytogenes ATCC 19111 assessed as growth inhibition by microdilution assay; format: functional; summary of the method: as §1
[6] = system: Campylobacter coli; assay: Antimicrobial activity against Campylobacter coli ATCC 33559 assessed as growth inhibition by microdilution assay; format: functional; summary of the method: as §1
[7] = system: Enterococcus faecalis; assay: Antimicrobial activity against Enterococcus faecalis ATCC 29212 assessed as growth inhibition by microdilution assay; format: functional; summary of the method: as §1
[8] = system: Pseudomonas aeruginosa; assay: Antimicrobial activity against Pseudomonas aeruginosa ATCC […] assessed as diameter of growth inhibition at 128 ug/ml by radial diffusion assay; format: functional; details: dose 128 µg/ml
Summary of the method: (§3)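 Agar well diffusion. Overnight cultures inoculated at 1% into 0.75% soft agar (TSB for S. aureus, LB for P. aeruginosa). Each well received 80 μL of peptide at 128 μg mL−1 in water with 10% DMSO; 10% DMSO served as negative control. Inhibition zone diameter scored after strain-specific incubation.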

[9] = Antimicrobial activity against Salmonella enterica serovar Newport ATCC 6962 assessed as growth inhibition by microdilution assay; format: functional, Salmonella enterica subsp. enterica serovar Newport; summary of the method: as §1
[10] = Cytotoxicity against human Caco-2 cells assessed as inhibition of cell viability incubated for 48 hrs by Cell Titer GLO assay; format: toxicity, cell-based
Summary of the method: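 Caco-2 cells in DMEM with 10% FCS, seeded 25 000 per well, adhered overnight, then given peptide at 2–256 μg mL−1 in complete medium for 48 h at 37 °C, 5% CO2. Controls: cisplatin 125 μM; 0.1% DMSO medium. Viability by ATP luminescence (CellTiter-Glo) versus untreated cells; IC50 from dose–response; mean ± SEM of at least three independent experiments.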

[11] = system: Staphylococcus aureus; assay: Antimicrobial activity against Staphylococcus aureus ATCC 6538 assessed as diameter of growth inhibition at 128 ug/ml by radial diffusion assay; format: functional; details: dose 128 µg/ml; summary of the method: as §3
[12] = system: Escherichia coli; assay: Antimicrobial activity against Escherichia coli ATCC 25922 assessed as growth inhibition by microdilution assay; format: functional; summary of the method: as §1
[13] = system: Pseudomonas aeruginosa; assay: Antimicrobial activity against Pseudomonas aeruginosa ATCC […] assessed as growth inhibition by microdilution assay; format: functional; summary of the method: as §1
[14] = system: Clostridium perfringens; assay: Antimicrobial activity against Clostridium perfringens ATCC 3628 assessed as growth inhibition by microdilution assay; format: functional
Summary of the method: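 Broth microdilution: twofold serial peptide dilutions in reinforced clostridial medium (RCM), seeded with about 1 × 10^4 cfu per well, incubated 20 h at 37 °C. Working solution 512 μg mL−1 made from a 2 mg mL−1 stock in water with 10% DMSO. Growth read as absorbance at 595 nm. MIC taken as the lowest concentration giving complete inhibition of visible growth; run in triplicate.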

[15] = system: Staphylococcus aureus; assay: Bacteriostatic activity against Staphylococcus aureus ATCC 6538 assessed as MBC/MIC ratio by microdilution assay; format: functional
Summary of the method: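 MIC wells showing complete inhibition were sampled, 10 μL spread on agar and incubated 48 h under strain conditions; MBC = lowest concentration giving no growth on agar. MIC by broth microdilution (TSB 20 h 37 °C for S. aureus; Brucella 48 h 37 °C for C. coli). Triplicate.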

[16] = system: Pseudomonas aeruginosa; assay: Antimicrobial activity against Pseudomonas aeruginosa ATCC […] assessed as growth inhibition at 128 ug/ml by radial diffusion assay; format: functional, organism-based; details: dose 128.0 µg/ml; summary of the method: as §3
[17] = Hemolytic activity in human erythrocytes at 128 to 256 ug/ml measured after 1 hr by absorbance based assay; format: toxicity, cell-based; details: erythrocyte, dose 128-256 µg/ml; summary of the method: as §2
[18] = system: Staphylococcus aureus; assay: Antimicrobial activity against Staphylococcus aureus ATCC 6538 assessed as growth inhibition at 128 ug/ml by radial diffusion assay; format: functional, organism-based; details: dose 128.0 µg/ml; summary of the method: as §3

SMILES	MIC [1] [µg/mL]	hemolysis at 1 h, 128 ug/ml [2] [%]	MIC [3] [µg/mL]	fold change (FC) [4]	MIC [5] [µg/mL]	MIC [6] [µg/mL]	MIC [7] [µg/mL]	Activity [8] [mm]	MIC [9] [µg/mL]	IC50 at 48 h [10] [µg/mL]	Activity [11] [mm]	MIC [12] [µg/mL]	MIC [13] [µg/mL]	MIC [14] [µg/mL]	Ratio [15]	growth inhibition (qualitative call) [16]	Activity [17]	growth inhibition (qualitative call) [18]
C/C=C(/NC(=O)[C@@H](O)[C@@H](C)CC)C(=O)N[C@@H](CC(C)C)C(=O)N[C@H](CCCN)C(=O)N[C@H](C(=O)N[C@H](C(=O)N[C@H](C(=O)N[C@H](CCCCN)C(=O)N[C@H](C(=O)N[C@H](C(=O)N[C@@H](CCCCN)C(=O)N[C@H](Cc1ccc(O)cc1)C(=O)N[C@@H](CC(C)C)C(=O)N[C@H](CO)C(C)C)C(C)C)C(C)C)C(C)C)C(C)C)C(C)C	4	0.65	8	25	4	32	32	12	> 128	87.5 (≈ 56.2 µM)	11	64	4	16	8	–	–	–
C/C=C(/NC(=O)[C@@H](O)[C@@H](C)CC)C(=O)N[C@@H](CC(C)C)C(=O)N[C@H](CCCN)C(=O)N[C@H](C(=O)N[C@H](C(=O)N[C@H](C(=O)N[C@H](CCCCN)C(=O)N[C@H](C(=O)N[C@H](C(=O)N[C@@H](CCCCN)C(=O)N[C@H](Cc1ccc(O)cc1)C(=O)N[C@@H](CC(C)C)C(=O)N[C@H](C(=O)O)C(C)C)C(C)C)C(C)C)C(C)C)[C@@H](C)CC)[C@@H](C)CC	> 128	–	> 128	–	128	32	> 128	–	> 128	> 256	–	> 128	> 128	> 128	–	inactive	Non-toxic	inactive
